Rows were chosen to be rich in hits. Some 9.4% of all compounds tested hit in one or more screens of this group.
Beta cell apopt: blocks beta cell apoptosis; 300,000 compounds, 0.8% hits; AID 435005; protection from apoptosis, % (no concentration beside the values); INS-1E cytokine-induced death, ATP luminescence, 48 h; percent of positive-control rescue, neutral wells zero;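 active = Every replicate reaches about 75%, or at least half do and their mean reaches it too, limit read from the data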;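 note: 0% = cytokine-treated negative control wells and 100% = positive control rescue; higher means more ATP so stronger rescue from cytokine killing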
CSC inhib: cancer stem cell inhibition | cancer stem cell-like cells viability, luminescence | inhibition, % at 7.5 µM | 300,000 compounds, 1.1% hits; in the data active = inhibition above about 75%; tested in HMLE shEcad cells
T cruzi inh: T. cruzi replication inhibition | T. cruzi beta-gal in NIH3T3, luminescence, 90 h | 300,000 compounds, 1.4% hits | inhibition, % (no concentration beside the values);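 active = mean inhibition across valid replicates above about 55%, limit read from the data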;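 note: signal also drops with host cell toxicity which is not excluded here; 0% = plate median of DMSO wells and 100% = zero luminescence signal; higher percent means less beta-gal luminescence so fewer parasites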
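System: mouse NIH/3T3 fibroblasts infected with β-gal-expressing T. cruzi Tulahuen C4 / Input: NIH/3T3 cells, 5,000 per well / Buffer or medium: Low-serum DMEM with 2% FBS / Probe or stimulus: 5000 reporter trypomastigotes per well / Schedule: ≥90 h infection period, 3 h prior cell attachment / Measured by: GalScreen luminescence, 60 min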
Mdm2-MdmX inh: disrupts the human Mdm2-MdmX interaction. inhibition, % at 8 µM. O15151+Q00987. AID 485346. 330,000 compounds, 3% hits. SaOS-2 split-luciferase Mdm2/MdmX complementation, luminescence;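 active = inhibition of at least 50% at 8 µM in the primary screen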
Target sequence (O15151 whole entry, looked up): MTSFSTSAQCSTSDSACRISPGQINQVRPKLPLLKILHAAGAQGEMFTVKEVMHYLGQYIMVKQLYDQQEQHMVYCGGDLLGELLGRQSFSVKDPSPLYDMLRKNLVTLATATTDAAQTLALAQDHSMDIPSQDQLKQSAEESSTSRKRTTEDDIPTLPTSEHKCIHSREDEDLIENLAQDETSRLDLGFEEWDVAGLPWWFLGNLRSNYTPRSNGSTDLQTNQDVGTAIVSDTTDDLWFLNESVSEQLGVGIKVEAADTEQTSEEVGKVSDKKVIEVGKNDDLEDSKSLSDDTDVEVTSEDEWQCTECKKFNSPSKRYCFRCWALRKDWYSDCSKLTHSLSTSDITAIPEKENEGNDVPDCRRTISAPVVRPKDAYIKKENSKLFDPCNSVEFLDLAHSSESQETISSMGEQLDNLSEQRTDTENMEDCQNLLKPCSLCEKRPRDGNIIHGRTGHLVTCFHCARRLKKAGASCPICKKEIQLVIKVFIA
Target sequence (Q00987 whole entry, looked up): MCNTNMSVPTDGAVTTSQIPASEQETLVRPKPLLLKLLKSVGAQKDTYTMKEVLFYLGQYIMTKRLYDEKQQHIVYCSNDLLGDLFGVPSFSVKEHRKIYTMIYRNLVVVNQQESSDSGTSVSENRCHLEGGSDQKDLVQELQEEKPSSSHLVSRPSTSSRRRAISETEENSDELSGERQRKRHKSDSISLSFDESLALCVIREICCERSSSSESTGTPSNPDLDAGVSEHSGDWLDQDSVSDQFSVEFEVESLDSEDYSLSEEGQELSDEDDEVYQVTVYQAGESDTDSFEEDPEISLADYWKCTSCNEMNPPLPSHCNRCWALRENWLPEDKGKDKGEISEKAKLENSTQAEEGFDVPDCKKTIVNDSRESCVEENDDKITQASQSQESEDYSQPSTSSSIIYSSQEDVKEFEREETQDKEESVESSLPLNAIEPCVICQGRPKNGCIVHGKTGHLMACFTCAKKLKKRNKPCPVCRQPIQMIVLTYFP
SKKanGAS inh: inhibitors of SKKanGAS S. pyogenes growth in kanamycin (SK-promoter or general growth effect) | AID 1662 | BacTiter-Glo, 6 h | 300,000 compounds, 1.3% hits | inhibition, % at 7.5 µM;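 active = mean replicate score, as percent of positive control median, at least 50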;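 note: strain carries kanamycin resistance gene driven by streptokinase promoter and grows in 40 µg/ml kanamycin; loss of luminescence reflects streptokinase promoter inhibition or plain growth inhibition; 0% = median of DMSO wells and 100% = positive control at its reference dose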
L major viab: reduces viability of Leishmania major promastigotes. resazurin fluorescence viability. inhibition, % at 10 µM. 200,000 compounds, 9% hits; in the data active = inhibition above about 50%;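 note: promastigotes grown with compound for 44 hours at 28 °C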
Starred values were filed as active, the others as inactive; · = no result shown.

SMILES	Beta cell apopt	CSC inhib	T cruzi inh	Mdm2-MdmX inh	SKKanGAS inh	L major viab
O=C(/C=C/c1ccc2c(c1)OCO2)Nc1cccnc1	-3	83*	2	-101	-6	2
S=C(c1ccc(N2CCCC2)cc1)N1CCCCC1	2	-18	·	-55	·	88*
Cn1c(=O)c2c(nc(-n3ccnc3)n2Cc2ccc(Cl)cc2Cl)n(C)c1=O	3	6	53	8	-2	84*
Cc1cc(C)cc(-n2c(C)cc(C(=O)CSc3nnnn3C)c2C)c1	3	-13	3	13	-7	91*
COc1ccc(-c2cc(-c3ccc(OC)c(OC)c3)n[nH]2)c(O)c1	2	0	-3	-47	-8	99*
Cc1ccc(-n2nc3c(=O)n(C(C)C(=O)NC4CC4)nc(C)c3c2C)cc1 (stereo not given)	-2	-2	-1	8	-2	·
CN1CCCC1CCNS(=O)(=O)c1ccc(Br)cc1 (stereo not given)	3	51	15	-13	0	96*
CCN1CCN(C(=O)N[C@@H](C(=O)N[C@@H]2C(=O)N3[C@@H]2SC(C)(C)[C@@H]3C(=O)O)c2ccccc2)C(=O)C1=O	6	2	-15	22	103*	-7
Cc1onc(-c2c(Cl)cccc2Cl)c1C(=O)Nc1ccc(C(N)=O)cc1	-3	-8	-2	-8	0	·
Cc1ccccc1C(=O)NNC(=S)NC(=O)c1cccs1	11	2	-12	19	69*	·
COCCN(CCOC)S(=O)(=O)c1ccc(C(=O)Nc2ccc([N+](=O)[O-])cc2OC)cc1	4	-1	-2	4	-3	-3
Cc1ccc(C(=O)CC(=O)c2cc(Cl)ccc2O)cc1	6	·	-9	-22	126*	99*
CC(C)(CNC(=O)C1c2ccccc2-c2ccccc21)N1CCOCC1	-4	-4	-12	-17	-2	·
O=C(N/N=C/c1cc(Br)ccc1O)c1ccncc1	53	3	21	20	104*	·
O=C(Nc1nc(-c2ccccc2)c(-c2ccccc2)o1)c1ccc(F)cc1	43	9	39	26	101*	20
CCCCN(CC)CCNC(=O)c1cc2c(=O)n(C)c3ccccc3c2n1C	4	-5	21	11	-10	77*
Cc1ccc([N+](=O)[O-])cc1S(=O)(=O)NCC1COc2ccccc2O1 (stereo not given)	-6	5	5	17	5	·
C=CCn1c(SCC(=O)Nc2ccc(-c3nc4ccc(C)cc4s3)cc2)nnc1-c1ccncc1	-12	-11	-9	-8	-16	50*
COc1cc([N+](=O)[O-])ccc1NC(=S)NNC(=O)c1ccc2c(c1)OCO2	3	37	16	28	26	·
CCOC(=O)c1cccc(NC(=O)Nc2ccc(OCC)cc2)c1	-1	10	20	-51	-7	-4
CCOC(=O)c1c(-c2ccccc2)csc1NC(=O)c1ccc(S(=O)(=O)N2CC(C)OC(C)C2)cc1 (stereo not given)	6	0	-8	-2	20	18
CCN(CC(=O)N1CCOCC1)S(=O)(=O)c1ccc(F)cc1	-5	-4	2	5	2	·
CCC1=Nc2cc(C(=O)NCc3ccco3)ccc2Sc2ccc(Cl)cc21	3	55	-79	42	14	68*
CC(=O)NC(C)CCc1ccccc1 (stereo not given)	1	-6	-22	-16	2	·
CC(OC(=O)C1CCN(S(=O)(=O)c2ccc(Cl)cc2)CC1)C(=O)N1CCc2ccccc21 (stereo not given)	-2	-1	-8	17	20	98*
SMILES	Beta cell apopt	CSC inhib	T cruzi inh	Mdm2-MdmX inh	SKKanGAS inh	L major viab
CCOC(=O)c1ccccc1NC(=O)c1cn(-c2ccc(OC)cc2)c(=O)c2ccccc12	2	33	37	45	24	92*
Cc1cc(C)c(C(=O)Cn2cnc3cc([N+](=O)[O-])ccc3c2=O)cc1C	-1	7	68*	0	3	9
C=CCN(c1ccccc1)S(=O)(=O)c1ccc2c(c1)NC(=O)C(C)C(=O)N2 (stereo not given)	5	-8	-4	12	-3	·
COCC(=O)Nc1ccccc1-c1ccccc1	·	·	-18	-38	-6	-3
COc1ccccc1C(=O)Nc1nc2cc3c(cc2s1)OCO3	14	21	4	-214	1	·
O=C(NC1CCCC1)c1ccc(CSCc2ccccc2F)o1	3	9	21	0	-6	89*
O=C(NC(=S)NCC1CCCO1)c1ccc([N+](=O)[O-])cc1 (stereo not given)	-8	-35	7	-16	1	52*

Source: PubChem (several laboratories)
